Measurements published in ChEMBL document CHEMBL2321719, “Discovery of novel α₁-adrenoceptor ligands based on the antipsychotic sertindole suitable for labeling as PET ligands” (Bioorg Med Chem, 2013).
pKi: −log10 of the molar value.

How the values were obtained:
D(2) dopamine receptor = D(2) dopamine receptor (Homo sapiens, UniProt P14416); assay: Displacement of [3H]spiperone from human dopamine D2 receptor expressed in CHO cells after 30 mins by scintillation counting analysis; format: cell-based
Sequence of D(2) dopamine receptor (P14416 whole entry): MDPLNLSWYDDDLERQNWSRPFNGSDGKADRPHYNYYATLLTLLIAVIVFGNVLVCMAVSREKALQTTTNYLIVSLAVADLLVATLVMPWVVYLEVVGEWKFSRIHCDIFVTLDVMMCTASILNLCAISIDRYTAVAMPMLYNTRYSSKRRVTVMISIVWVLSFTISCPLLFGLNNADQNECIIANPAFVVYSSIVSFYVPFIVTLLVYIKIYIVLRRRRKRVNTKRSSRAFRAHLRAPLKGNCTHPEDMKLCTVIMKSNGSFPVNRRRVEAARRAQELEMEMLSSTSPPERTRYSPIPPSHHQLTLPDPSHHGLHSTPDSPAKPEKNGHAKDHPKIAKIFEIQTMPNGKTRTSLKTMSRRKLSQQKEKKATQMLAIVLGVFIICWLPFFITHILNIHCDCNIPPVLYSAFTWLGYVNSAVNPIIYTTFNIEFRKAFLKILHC

[1] = biological target: T1, Alpha-1A adrenergic receptor (Bos taurus, UniProt P18130); assay: Displacement of [3H]prazosine from bovine alpha1A adrenoceptor expressed in BHK cells after 20 mins by scintillation counting analysis; format: cell-based
T1 sequence (P18130 whole entry): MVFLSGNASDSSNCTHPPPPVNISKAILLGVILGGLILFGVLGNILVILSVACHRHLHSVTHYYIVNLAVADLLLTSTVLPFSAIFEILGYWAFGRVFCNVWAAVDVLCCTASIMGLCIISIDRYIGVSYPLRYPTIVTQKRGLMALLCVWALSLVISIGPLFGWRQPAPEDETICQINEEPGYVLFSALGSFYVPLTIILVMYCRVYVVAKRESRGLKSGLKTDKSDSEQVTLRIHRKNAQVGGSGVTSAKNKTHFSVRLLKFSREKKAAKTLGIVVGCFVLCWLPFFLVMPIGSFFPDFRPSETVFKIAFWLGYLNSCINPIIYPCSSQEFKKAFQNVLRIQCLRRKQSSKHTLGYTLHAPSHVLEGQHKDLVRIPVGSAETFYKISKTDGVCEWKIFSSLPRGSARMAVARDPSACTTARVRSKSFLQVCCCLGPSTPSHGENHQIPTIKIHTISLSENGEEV

[2] = Selectivity ratio of Ki for human dopamine D2 receptor to Ki for bovine alpha1A adrenoceptor
Method in brief: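 D2: human receptor in CHO membranes, 0.1 nM [3H]spiperone, 50 mM Tris pH 7.4, nonspecific binding with haloperidol, 30 min at 37 °C. Both used GF/B filtration, ≥2 ten-point curves and Cheng–Prusoff.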

[3] = Unbound fraction in rat plasma at 1000 ng/g after 5 hrs by equilibrium dialysis method; format: ADME, cell-free
Method in brief: (§1)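 Free fraction was measured by 96-well equilibrium dialysis through 3 kDa membranes. Plasma was diluted 1:1 with PBS; rat brain was sonicated on ice to 1:2 brain:PBS. Matrices were spiked at 1000 ng/g (n = 6) and dialysed against PBS for 5 h at 37 °C. Samples were read by LC–MS/MS, and fu was calculated per Kalvass–Maurer with correction for brain dilution.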

[4] = Apparent permeability across apical to basolateral side in human Caco2 cells at 1 to 20 uM by LC-MS/MS analysis; format: ADME, cell-based; details: Caco-2
Method in brief: (§2)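 Caco-2 monolayers were grown on permeable filters for 21–28 days. A 2 mM DMSO stock was diluted in Hanks-Hepes buffer, pH 7.4, and added to the apical (A–B) or basolateral (B–A) side. The receiver side was sampled over 240 min and topped up with fresh buffer, then analysed by LC–MS/MS. […] Efflux ratio = Papp(B–A)/Papp(A–B).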

[5] = Unbound fraction in rat brain at 1000 ng/g after 5 hrs by equilibrium dialysis method; format: ADME, tissue-based; method in brief: as §1
[6] = Ratio of drug level in brain to plasma in rat at 1 hr; format: ADME, cell-free; details: brain and plasma, read-out: BPR
[7] = Ratio of drug level in brain to plasma at steady state in rat at 1000 ng/g after 5 hrs; format: ADME, cell-free; details: brain and plasma, read-out: BPR
Method in brief: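 Steady-state rat brain/plasma ratio was estimated from equilibrium-dialysis free fractions (spike 1000 ng/g, 5 h, 37 °C, LC–MS/MS) as fu,plasma/fu,brain. This assumes passive distribution, with equal unbound concentrations in brain and plasma.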

[8] = Efflux ratio of apparent permeability from basolateral to apical side over apical to basolateral side in human Caco2 cells at 1 to 20 uM; format: ADME, cell-based; details: Caco-2; method in brief: as §2
[9] = biological target: T2, Alpha-1D adrenergic receptor (Rattus norvegicus, UniProt P23944); assay: Displacement of [3H]prazosine from rat alpha1D adrenoceptor expressed in CHO cells after 20 mins by scintillation counting analysis; format: cell-based
T2 sequence (P23944 whole entry): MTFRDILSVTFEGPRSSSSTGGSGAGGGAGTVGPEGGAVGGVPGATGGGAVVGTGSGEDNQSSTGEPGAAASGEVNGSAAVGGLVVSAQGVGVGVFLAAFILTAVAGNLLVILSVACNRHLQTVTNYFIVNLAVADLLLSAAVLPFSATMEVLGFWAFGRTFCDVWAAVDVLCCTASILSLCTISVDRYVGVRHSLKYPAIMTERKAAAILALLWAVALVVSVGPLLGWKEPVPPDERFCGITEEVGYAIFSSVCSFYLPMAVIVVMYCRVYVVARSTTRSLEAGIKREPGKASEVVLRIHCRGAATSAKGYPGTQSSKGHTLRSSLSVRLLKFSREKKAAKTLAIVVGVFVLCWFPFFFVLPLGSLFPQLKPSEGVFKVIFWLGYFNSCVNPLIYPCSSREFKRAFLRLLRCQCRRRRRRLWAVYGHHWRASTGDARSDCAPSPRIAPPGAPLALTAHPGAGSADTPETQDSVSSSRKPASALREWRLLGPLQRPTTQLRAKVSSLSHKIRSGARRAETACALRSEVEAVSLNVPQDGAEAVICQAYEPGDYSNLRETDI

[10] = biological target: T3, Alpha-1B adrenergic receptor (Mesocricetus auratus, UniProt P18841); assay: Displacement of [3H]prazosine from hamster alpha1B adrenoceptor expressed in Rat1 cells after 20 mins by scintillation counting analysis; format: cell-based
T3 sequence (P18841 whole entry): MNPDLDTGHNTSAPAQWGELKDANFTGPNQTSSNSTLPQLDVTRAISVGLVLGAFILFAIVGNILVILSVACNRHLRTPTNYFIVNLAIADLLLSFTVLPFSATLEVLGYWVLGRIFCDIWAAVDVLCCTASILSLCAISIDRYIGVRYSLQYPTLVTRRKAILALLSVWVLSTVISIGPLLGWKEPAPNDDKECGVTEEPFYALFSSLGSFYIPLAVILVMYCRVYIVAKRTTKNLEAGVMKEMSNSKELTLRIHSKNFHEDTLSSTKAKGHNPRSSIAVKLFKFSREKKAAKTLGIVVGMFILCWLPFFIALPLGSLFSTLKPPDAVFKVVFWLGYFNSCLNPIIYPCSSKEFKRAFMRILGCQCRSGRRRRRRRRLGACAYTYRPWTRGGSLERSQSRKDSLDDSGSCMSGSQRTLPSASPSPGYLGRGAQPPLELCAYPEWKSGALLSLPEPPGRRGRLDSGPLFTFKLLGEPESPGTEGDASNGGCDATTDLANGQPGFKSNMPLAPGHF

[11] = Unbound fraction in human plasma at 1000 ng/g after 5 hrs by equilibrium dialysis method; format: ADME, cell-free; method in brief: as §1
[12] = Apparent permeability across apical to basolateral side in human Caco2 cells at 20 uM by LC-MS/MS analysis; format: ADME, cell-based; details: Caco-2; method in brief: as §2
[13] = Unbound fraction in rhesus monkey plasma at 1000 ng/g after 5 hrs by equilibrium dialysis method; format: ADME, cell-free, Macaca mulatta; method in brief: as §1
[14] = Unbound fraction in cynomolgus monkey plasma at 1000 ng/g after 5 hrs by equilibrium dialysis method; format: ADME, cell-free, Macaca fascicularis; method in brief: as §1
[15] = biological target: 5-hydroxytryptamine receptor 2A (Homo sapiens, UniProt P28223); assay: Binding affinity to 5-HT2A receptor (unknown origin) by radioligand displacement assay
Sequence of 5-hydroxytryptamine receptor 2A (P28223 whole entry): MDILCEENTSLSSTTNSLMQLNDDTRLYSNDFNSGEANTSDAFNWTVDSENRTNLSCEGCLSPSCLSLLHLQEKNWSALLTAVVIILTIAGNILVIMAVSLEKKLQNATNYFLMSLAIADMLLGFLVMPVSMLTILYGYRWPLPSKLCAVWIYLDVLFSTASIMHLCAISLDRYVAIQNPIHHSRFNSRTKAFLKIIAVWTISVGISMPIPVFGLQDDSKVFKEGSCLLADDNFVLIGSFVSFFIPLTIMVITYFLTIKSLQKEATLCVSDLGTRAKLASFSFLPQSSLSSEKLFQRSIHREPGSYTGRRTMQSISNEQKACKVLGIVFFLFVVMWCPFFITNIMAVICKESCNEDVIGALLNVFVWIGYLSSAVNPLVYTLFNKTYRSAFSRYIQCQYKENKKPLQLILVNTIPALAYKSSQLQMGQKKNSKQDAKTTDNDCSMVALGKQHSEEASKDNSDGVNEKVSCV
Method in brief: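 This external human 5-HT2A binding assay (Cerep) tested compounds at two concentrations, one of them 100 nM. Ki was derived from a single run, so the error is unknown.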

[16] = Efflux ratio of apparent permeability from basolateral to apical side over apical to basolateral side in human Caco2 cells at 20 uM; format: ADME, cell-based; details: Caco-2
Method in brief: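 Caco-2 monolayers grown 21–28 days on permeable filters; 2 mM DMSO stock diluted in Hanks-Hepes buffer, pH 7.4, and added to the apical (A–B) or basolateral (B–A) chamber. The opposite chamber was sampled over 240 min, with buffer replaced, and analysed by LC–MS/MS. Papp = dQ/dt × 1/(A × C0), with area 1.1 cm²; ratio = Papp(B–A)/Papp(A–B); N = 2.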

[17] = biological target: 5-hydroxytryptamine receptor 1B (Homo sapiens, UniProt P28222); assay: Displacement of [3H]CT from human 5-HT1B receptor expressed in human HeLa cells after 60 mins by scintillation counting analysis; format: cell-based
Sequence of 5-hydroxytryptamine receptor 1B (P28222 whole entry): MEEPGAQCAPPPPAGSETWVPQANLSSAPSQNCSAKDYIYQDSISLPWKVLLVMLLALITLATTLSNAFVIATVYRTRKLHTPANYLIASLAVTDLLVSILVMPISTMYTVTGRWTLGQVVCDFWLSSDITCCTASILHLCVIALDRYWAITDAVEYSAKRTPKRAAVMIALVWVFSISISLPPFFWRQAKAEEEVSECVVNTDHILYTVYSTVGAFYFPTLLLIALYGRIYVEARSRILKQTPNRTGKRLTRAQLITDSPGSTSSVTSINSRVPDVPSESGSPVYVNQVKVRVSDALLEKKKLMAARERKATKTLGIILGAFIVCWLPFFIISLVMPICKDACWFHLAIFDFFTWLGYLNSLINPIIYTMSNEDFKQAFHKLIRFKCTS
Method in brief: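 Membranes from HeLa cells expressing human 5-HT1B were prepared in ice-cold 50 mM Tris, pH 7.4. The assay ran in 50 mM Tris, pH 7.7, with 0.8 mg/mL WGA SPA beads and 1.5 nM [3H]CT, for 60 min at room temperature, read by scintillation counting. Nonspecific binding was taken with 5-HT creatinine sulphate. Ki came from ≥2 ten-point curves spanning 4 decades, via Cheng–Prusoff.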

[18] = biological target: 5-hydroxytryptamine receptor 6 (Homo sapiens, UniProt P50406); assay: Displacement of [3H]LSD from human 5-HT6 receptor expressed in human HeLa cells after 60 mins by scintillation counting analysis; format: cell-based
Sequence of 5-hydroxytryptamine receptor 6 (P50406 whole entry): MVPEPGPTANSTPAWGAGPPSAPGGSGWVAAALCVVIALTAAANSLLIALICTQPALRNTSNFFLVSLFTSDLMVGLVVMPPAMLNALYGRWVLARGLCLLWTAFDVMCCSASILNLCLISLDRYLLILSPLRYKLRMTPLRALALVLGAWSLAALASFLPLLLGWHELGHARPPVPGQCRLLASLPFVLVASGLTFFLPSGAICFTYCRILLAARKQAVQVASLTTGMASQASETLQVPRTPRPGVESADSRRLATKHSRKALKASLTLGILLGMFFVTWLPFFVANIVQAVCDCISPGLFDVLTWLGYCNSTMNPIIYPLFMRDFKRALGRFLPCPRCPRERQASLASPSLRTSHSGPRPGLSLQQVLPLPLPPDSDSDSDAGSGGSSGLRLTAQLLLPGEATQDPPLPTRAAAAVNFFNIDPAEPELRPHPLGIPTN
Method in brief: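 HeLa cells expressing human 5-HT6 were homogenised in 50 mM Tris, pH 7.4. Binding used 50 mM Tris, pH 7.7, and 1 nM [3H]LSD, with nonspecific binding taken with an indolylpiperidine 5-HT6 ligand. Incubation was 60 min at 22 °C, followed by GF/B filtration and scintillation counting. Ki came from ≥2 ten-point curves, via Cheng–Prusoff.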

SMILES	pKi (D(2) dopamine receptor)	pKi [1]	Ratio Ki [2]	fraction unbound at 5 h, 1000 ng/g [3]	fraction unbound at 5 h, 1000 ng/g [5]	Kp at 5 h, 1000 ng/g [7]	other results
Cn1cc(-c2ccc3c(c2)c(C2CCN(CCN4CCNC4=O)CC2)cn3-c2ccc(F)cc2)nn1	–	–	–	0.072	0.0081	8.9	Papp A→B at up to 20 µM [4]: 5 ×10⁻⁶ cm/s; Kp at 1 h [6]: > 0.05
CCN1CCC[C@H]1CNC(=O)c1c(O)c(Cl)cc(Cl)c1OC [RACLOPRIDE]	–	–	–	0.27	0.08	3.4	Papp A→B at up to 20 µM [4]: 66 ×10⁻⁶ cm/s; Kp at 1 h [6]: 6.4; efflux ratio at up to 20 µM [8]: 0.5
COc1ccccc1N1CCN(CCN(C(=O)C2CCCCC2)c2ccccn2)CC1 [WAY-100,635]	–	–	–	0.1	0.084	1.2	Papp A→B at up to 20 µM [4]: 38 ×10⁻⁶ cm/s; Kp at 1 h [6]: 1.7; efflux ratio at up to 20 µM [8]: 0.9
CN1CCC(c2cn(-c3ccc(F)cc3)c3ccc(-c4nnn(C)n4)cc23)CC1	7.16	9.55	246	–	–	–	–
CN1CCC(c2cn(-c3ccc(F)cc3)c3ccc(-c4ncn(C)n4)cc23)CC1	6.66	9.80	1380	0.074	0.002	37	pKi [9]: 7.82; pKi [10]: 8.19; fraction unbound at 5 h, 1000 ng/g [11]: 0.17; Papp A→B at 20 µM [12]: 18 ×10⁻⁶ cm/s; fraction unbound at 5 h, 1000 ng/g [13]: 0.18; fraction unbound at 5 h, 1000 ng/g [14]: 0.16; pKi [15]: 7.05; efflux ratio at 20 µM [16]: 0.7
CN1CCC(c2cn(-c3ccc(F)cc3)c3ccc(-c4ccn(C)n4)cc23)CC1	6.80	9.27	296	–	–	–	–
Cn1nnc(-c2ccc3c(c2)c(C2CCN(CCN4CCNC4=O)CC2)cn3-c2ccc(F)cc2)n1	–	–	–	0.022	0.0035	6.3	Papp A→B at up to 20 µM [4]: 12 ×10⁻⁶ cm/s; Kp at 1 h [6]: 0.26

Further lines, with some results ahead:

pKi (D(2) dopamine receptor)	pKi [1]	Ratio Ki [2]	fraction unbound at 5 h, 1000 ng/g [3]	fraction unbound at 5 h, 1000 ng/g [5]	Kp at 5 h, 1000 ng/g [7]	SMILES	other results
5.19	7.42	168	–	–	–	CN1CCC(c2cn(-c3ccncc3)c3ccc(-c4cnn(C)c4)cc23)CC1	–
7.57	8.00	3	–	–	–	CN1CCC(c2cn(-c3ccc(F)cc3)c3ccc(-c4ccncc4)cc23)CC1	–
5.96	7.66	50	–	–	–	CN1CCC(c2cn(-c3ccncc3)c3ccc(-c4cccnc4)cc23)CC1	–
7.82	9.49	47	–	–	–	CN1CCC(c2cn(-c3ccc(F)cc3)c3ccc(-c4ccnn4C)cc23)CC1	–
6.06	7.72	46	–	–	–	CN1CCC(c2cn(-c3ccncc3)c3ccc(-c4ccnn4C)cc23)CC1	–
7.12	8.64	33	–	–	–	CN1CCC(c2cn(-c3ccc(F)cc3)c3ccc(-c4cccnc4)cc23)CC1	–
6.59	7.62	11	–	–	–	CN1CCC(c2cn(-c3ccncc3)c3ccc(-c4ccncc4)cc23)CC1	–
6.82	8.57	56	–	–	–	CN1CCC(c2cn(-c3ccc(F)cc3)c3ccc(-c4cnn(C)c4)cc23)CC1	–
6.08	7.72	44	–	–	–	CN1CCC(c2cn(-c3ccncc3)c3ccc(-c4cncnc4)cc23)CC1	–
–	–	–	0.088	0.0025	35	CN1CCC(c2cn(-c3ccc(F)cc3)c3ccc(-c4cncnc4)cc23)CC1	pKi [17]: 7.89; fraction unbound at 5 h, 1000 ng/g [11]: 0.096; Papp A→B at 20 µM [12]: 13 ×10⁻⁶ cm/s; fraction unbound at 5 h, 1000 ng/g [13]: 0.13; pKi [18]: 7.80; fraction unbound at 5 h, 1000 ng/g [14]: 0.1
